Source: ChEMBL document CHEMBL3784971, “Synthesis, characterization, antimicrobial and biofilm inhibitory studies of new esterquats” (Bioorg Med Chem Lett, 2016)
Values after ≈ are worked out from the molar mass of the structure shown.

Assays:
[1] = test system: Staphylococcus aureus; assay: Antimicrobial activity against Staphylococcus aureus MTCC 96 assessed as growth inhibition after 24 hrs by agar well diffusion method; assay type: functional; settings: MTCC 96, 24 h
[2] = test system: Bacillus subtilis; assay: Antimicrobial activity against Bacillus subtilis MTCC 121 assessed as growth inhibition after 24 hrs by agar well diffusion method; assay type: functional; settings: MTCC 121, 24 h
[3] = test system: Staphylococcus aureus; assay: Antimicrobial activity against Staphylococcus aureus MLS16 MTCC 2940 assessed as growth inhibition after 24 hrs by agar well diffusion method; assay type: functional; settings: MLS16 MTCC 2940, 24 h
[4] = test system: Micrococcus luteus; assay: Antimicrobial activity against Micrococcus luteus MTCC 2470 assessed as growth inhibition after 24 hrs by agar well diffusion method; assay type: functional; settings: MTCC 2470, 24 h
[5] = test system: Raoultella planticola; assay: Antimicrobial activity against Klebsiella planticola MTCC 530 assessed as growth inhibition after 24 hrs by agar well diffusion method; assay type: functional; settings: MTCC 530, 24 h
[6] = test system: Escherichia coli; assay: Antimicrobial activity against Escherichia coli MTCC 739 assessed as growth inhibition after 24 hrs by agar well diffusion method; assay type: functional; settings: MTCC 739, 24 h
[7] = test system: Pseudomonas aeruginosa; assay: Antimicrobial activity against Pseudomonas aeruginosa MTCC 2453 assessed as growth inhibition after 24 hrs by agar well diffusion method; assay type: functional; settings: MTCC 2453, 24 h
[8] = test system: Candida albicans; assay: Antimicrobial activity against Candida albicans MTCC 3017 assessed as growth inhibition after 24 hrs by agar well diffusion method; assay type: functional; settings: MTCC 3017, 24 h
[9] = test system: Staphylococcus aureus; assay: Bactericidal activity against Staphylococcus aureus MTCC 96 after 24 hrs by serial dilution method; assay type: functional; settings: MTCC 96, 24 h
[10] = test system: Bacillus subtilis; assay: Bactericidal activity against Bacillus subtilis MTCC 121 after 24 hrs by serial dilution method; assay type: functional; settings: MTCC 121, 24 h
[11] = test system: Staphylococcus aureus; assay: Bactericidal activity against Staphylococcus aureus MLS16 MTCC 2940 after 24 hrs by serial dilution method; assay type: functional; settings: MLS16 MTCC 2940, 24 h
[12] = test system: Micrococcus luteus; assay: Bactericidal activity against Micrococcus luteus MTCC 2470 after 24 hrs by serial dilution method; assay type: functional; settings: MTCC 2470, 24 h
[13] = test system: Raoultella planticola; assay: Bactericidal activity against Klebsiella planticola MTCC 530 after 24 hrs by serial dilution method; assay type: functional; settings: MTCC 530, 24 h
[14] = test system: Escherichia coli; assay: Bactericidal activity against Escherichia coli MTCC 739 after 24 hrs by serial dilution method; assay type: functional; settings: MTCC 739, 24 h
[15] = test system: Staphylococcus aureus; assay: Antibiofilm activity against Staphylococcus aureus MTCC 96 after 24 hrs by crystal violet staining based assay; assay type: functional, organism-based; settings: MTCC 96, 24 h
How it was run: (§1)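 Biofilm inhibition tested for amine esters and esterquats. IC50 values (µg/mL) are the mean of three determinations, with ciprofloxacin as reference.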

[16] = test system: Staphylococcus aureus; assay: Antibiofilm activity against Staphylococcus aureus MLS16 MTCC 2940 after 24 hrs by crystal violet staining based assay; assay type: functional, organism-based; settings: MLS16 MTCC 2940, 24 h; how it was run: as §1
[17] = test system: Micrococcus luteus; assay: Antibiofilm activity against Micrococcus luteus MTCC 2470 after 24 hrs by crystal violet staining based assay; assay type: functional, organism-based; settings: MTCC 2470, 24 h; how it was run: as §1

Compound | MIC [1] [mg/L] | MIC [2] [mg/L] | MIC [3] [mg/L] | MIC [4] [mg/L] | MIC [6] [mg/L] | MIC [7] [mg/L] | MIC [8] [mg/L] | IC50 [15] [mg/L] | IC50 [16] [mg/L] | IC50 [17] [mg/L] | MIC [5] [mg/L] | MBC [9] [mg/L] | MBC [10] [mg/L] | MBC [11] [mg/L] | MBC [12] [mg/L] | MBC [13] [mg/L] | MBC [14] [mg/L]
COC(=O)CCCCCCCCCCN(C1CCCCC1)C1CCCCC1 | 31.2 (≈ 82.2 µM) | 62.5 (≈ 165 µM) | 31.2 (≈ 82.2 µM) | 15.6 (≈ 41.1 µM) | > 125 | > 125 | > 125 | 21.3 (≈ 56.1 µM) | 20.8 (≈ 54.8 µM) | 19.9 (≈ 52.4 µM) | > 125 | 62.5 (≈ 165 µM) | > 125 | > 125 | 31.2 (≈ 82.2 µM) | > 125 | > 125
CCCCCCCCN(CCCCCCCC)CCCCCCCCCCC(=O)OC | 15.6 (≈ 35.5 µM) | > 125 | 62.5 (≈ 142 µM) | 31.2 (≈ 70.9 µM) | > 125 | > 125 | > 125 | 14.5 (≈ 33 µM) |  | 17.2 (≈ 39.1 µM) | > 125 | 31.2 (≈ 70.9 µM) | > 125 | > 125 | 62.5 (≈ 142 µM) | > 125 | > 125
CCCCCCCCCCCCCCCCCC[N+](C)(CCCCCCCCCCC(=O)OC)CCCCCCCCCCC(=O)OC.[Cl-] | > 125 | > 125 | > 125 | > 125 | > 125 | > 125 | > 125 |  |  |  | > 125 | > 125 | > 125 | > 125 | > 125 | > 125 | > 125

The next lines start with results.

MIC [1] [mg/L] | MIC [2] [mg/L] | MIC [3] [mg/L] | MIC [4] [mg/L] | MIC [6] [mg/L] | MIC [7] [mg/L] | MIC [8] [mg/L] | IC50 [15] [mg/L] | IC50 [16] [mg/L] | IC50 [17] [mg/L] | Compound | MIC [5] [mg/L] | MBC [9] [mg/L] | MBC [10] [mg/L] | MBC [11] [mg/L] | MBC [12] [mg/L] | MBC [13] [mg/L] | MBC [14] [mg/L]
> 125 | > 125 | > 125 | > 125 | > 125 | > 125 | > 125 |  |  |  | CCCCCCCCCCCCCCCCCC[N+](C)(C)CCCCCCCCCCC(=O)OC.[Cl-] | > 125 | > 125 | > 125 | > 125 | > 125 | > 125 | > 125
> 125 | > 125 | > 125 | > 125 | > 125 | > 125 | > 125 |  |  |  | CCCCCCCCCCCCCCCCCCNCCCCCCCCCCC(=O)OC | > 125 | > 125 | > 125 | > 125 | > 125 | > 125 | > 125
> 125 | > 125 | > 125 | > 125 | > 125 | > 125 | > 125 |  |  |  | CCCCCCCCCCCCNCCCCCCCCCCC(=O)OC | > 125 | > 125 | > 125 | > 125 | > 125 | > 125 | > 125
